Like-named read-outs stand apart in the source and are kept apart here.
Legend:
[1] = Chemical stability in simulated gastric fluid; format: physicochemical; conditions: for SGF t1/2: SGF pH 1.2, 37 °C
Procedure, shortened: (§1)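 Incubated in simulated gastric fluid (pH 1.2) or simulated intestinal fluid at 37 °C. Remaining prodrug measured over time by reverse-phase C18 HPLC (0.1% TFA water/acetonitrile gradient). t1/2 estimated by linear regression of pseudo-first-order plots of prodrug concentration vs time.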

[2] = Chemical stability in simulated intestinal fluid; format: physicochemical; conditions: for SIF (pH 6.5) t1/2: 37 °C
Procedure, shortened: as §1

[3] = Chemical stability in pH 7.4 phosphate buffer; format: physicochemical; conditions: for Buffer pH 7.4 t1/2: phosphate buffer pH 7.4, 37 °C
Procedure, shortened: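 Non-enzymatic hydrolysis in 10 mmol/L phosphate buffer pH 7.4, triplicate wells, 37 °C up to 120 min. Aliquots quenched in acetonitrile with 0.1% TFA, filtered, and run on reverse-phase C18 HPLC (TFA water/acetonitrile gradient). t1/2 from linear regression of pseudo-first-order plots of prodrug concentration vs time.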

[4] = Enzymatic stability in Caco-2 cell homogenates; format: in vitro ADME; conditions: for Caco-2 cell homogenates t1/2: 500 μg/mL protein, 37 °C; for Stability in cell homogenate, D-prodrug relative to L-prodrug: Caco-2 cell homogenates (assigned from Table 2 ratios)
Microsomal stability = format: in vitro ADME, human; conditions: for Human liver microsome t1/2: 500 μg/mL microsomal protein, NADPH, 37 °C
Thymidine phosphorylase = biological target: T1, Thymidine phosphorylase (Homo sapiens, UniProt P19971); experiment: Stability toward thymidine phosphorylase; format: in vitro ADME
T1 sequence (P19971 11-482): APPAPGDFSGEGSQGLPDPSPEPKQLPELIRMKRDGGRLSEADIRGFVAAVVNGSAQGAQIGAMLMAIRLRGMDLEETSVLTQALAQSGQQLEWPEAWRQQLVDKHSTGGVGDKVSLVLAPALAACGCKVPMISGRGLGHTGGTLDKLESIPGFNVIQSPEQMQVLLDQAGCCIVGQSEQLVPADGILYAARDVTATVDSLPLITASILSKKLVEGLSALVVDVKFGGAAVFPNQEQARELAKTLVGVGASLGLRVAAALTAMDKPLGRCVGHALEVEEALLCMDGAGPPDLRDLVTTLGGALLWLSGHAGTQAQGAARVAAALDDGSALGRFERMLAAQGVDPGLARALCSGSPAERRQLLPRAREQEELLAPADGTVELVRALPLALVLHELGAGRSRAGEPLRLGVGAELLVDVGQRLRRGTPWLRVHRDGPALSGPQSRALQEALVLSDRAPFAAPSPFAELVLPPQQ

[5] = Enzymatic stability in AsPC-1 cell homogenates; format: in vitro ADME; conditions: for AsPC-1 cell homogenates t1/2: 500 μg/mL protein, 37 °C; for Stability in cell homogenate, D-prodrug relative to L-prodrug: AsPC-1 cell homogenates (assigned from Table 2 ratios)
Caco-2 cells = experiment: Uptake study in Caco-2 cells; format: cell-based; conditions: for Cytosine (%) of species found in cells / Gemcitabine (%) of species found in cells / Prodrug (%) of species found in cells: Caco-2 uptake without Gly-Pro, 1 h
AsPC-1 cells [6] = experiment: Uptake study in AsPC-1 cells; format: cell-based; conditions: for Cytosine (%) of species found in cells / Gemcitabine (%) of species found in cells / Prodrug (%) of species found in cells: AsPC-1 uptake, 100 μM, 1 h; for Uptake amount, D-prodrug relative to L-prodrug (higher): 100 μM drug solution
AsPC-1 cells [7] = experiment: Cell proliferation assay; format: cell-based
Procedure, shortened: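 AsPC-1 cells seeded at 125,000/well and grown 24 h in RPMI-1640 + 10% FBS, then washed with pH 6.0 uptake buffer. Test compound 2-fold serially diluted (5 to 0.078 mmol/L) in that buffer and applied for 2 h at 37 °C; buffer alone served as 100% viability. After washing, 24 h recovery in medium. XTT/phenazine methosulfate read at 450 nm; GI50 from nonlinear fitting.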

mouse jejunum = experiment: In situ single-pass intestinal perfusion in mice
[8] = for Concentration in plasma, D-prodrug relative to L-prodrug (higher): mouse plasma after in situ perfusion, prodrug plus metabolites
[9] = Caco-2 cell monolayer permeability, apical-to-basolateral; format: in vitro ADME; conditions: human, Caco-2
Procedure, shortened: (§2)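 Caco-2 cells grown 21–24 days on collagen-coated PTFE inserts, TEER 550–600 Ω cm2. Apical MES (pH 6.0) and basolateral HEPES (pH 7.4) buffers, preincubated 15 min at 37 °C. 0.1 mM test compound in apical MES, ±10 mM Gly-Pro. Receiver sampled at 15–120 min at 37 °C with buffer replacement. Samples acidified with 0.1% TFA and analysed by HPLC.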

Caco-2 monolayer = experiment: as above; format: in vitro ADME
Procedure, shortened: as §2

[10] = In situ single-pass intestinal perfusion in mice; conditions: female, BALB/c, mouse, other: in situ single-pass intestinal (jejunal) perfusion, pH 6
[11] = read-out: GI50 AsPC-1, 2 h exposure at pH 6.0, 24 h recovery, XTT

Row | Compound | SGF t1/2 [1] [min] | SIF (pH 6.5) t1/2 [2] [min] | Buffer pH 7.4 t1/2 [3] [min] | Caco-2 cell homogenates t1/2 [4] [min] | Human liver microsome t1/2 (Microsomal stability) [min] | Thymidine phosphorylase t1/2 (Thymidine phosphorylase) [min] | AsPC-1 cell homogenates t1/2 [5] [min] | Cytosine (%) of species found in cells (Caco-2 cells) [%] | Gemcitabine (%) of species found in cells (Caco-2 cells) [%] | Prodrug (%) of species found in cells (Caco-2 cells) [%] | Cytosine (%) of species found in cells (AsPC-1 cells [6]) [%] | Gemcitabine (%) of species found in cells (AsPC-1 cells [6]) [%] | Prodrug (%) of species found in cells (AsPC-1 cells [6]) [%] | GI50 (AsPC-1 cells [7]; [11]) [mM] | Stability in cell homogenate, D-prodrug relative to L-prodrug [4] [fold] | Stability in cell homogenate, D-prodrug relative to L-prodrug [5] [fold] | Uptake amount, D-prodrug lower than L-prodrug (Caco-2 cells; Caco-2 cells) [%] | Uptake amount, D-prodrug relative to L-prodrug (higher) (AsPC-1 cells [6]; AsPC-1 cells) [fold] | Concentration in plasma, D-prodrug relative to L-prodrug (higher) [8] [fold] | also measured
1 | 5′-L-Valyl-gemcitabine | >120 | >120 | >120 | 19.5 ± 1.9 | 27.8 ± 13.6 | >120 | 13.8 ± 3.3 | 0 | 15 | 85 | 20 | 11 | 69 | 2 ± 0.8 | – | – | – | – | – | Membrane permeability, L-prodrug better than D-prodrug (mouse jejunum; mouse in situ perfusion): 87%
2 | Nc1ccn([C@@H]2O[C@H](COC(=O)[C@H](N)Cc3ccccc3)[C@@H](O)C2(F)F)c(=O)n1 [5′-D-Phenylalanyl-gemcitabine] | >120 | >120 | >120 | 21.7 ± 0.2 | 6.6 ± 1.3 | >120 | 63.9 ± 11.2 | 0 | 31 | 69 | 1 | 87 | 12 | 5.6 ± 1.1 | 10.9 | 9.4 | 70 | 3.3 | 2.0 | Stability in human liver microsomes, D-prodrug relative to L-prodrug (Microsomal stability): 3.7 fold; Uptake enhancement relative to gemcitabine (AsPC-1 cells [6]; AsPC-1 cells, lower concentration (50 μM)): did not show the enhancement of uptake
3 | CC(C)[C@@H](N)C(=O)OC[C@H]1O[C@@H](n2ccc(N)nc2=O)C(F)(F)[C@@H]1O [5′-D-Valyl-gemcitabine] | >120 | >120 | >120 | 42.0 ± 17.5 | 19.5 ± 4.4 | >120 | 87.2 ± 13.5 | 0 | 10 | 90 | 4 | 77 | 19 | 2.2 ± 0.9 | 2.2 | 6.3 | 46 | 3.1 | 2.3 | Dose linearity of uptake (AsPC-1 cells [6]; AsPC-1 cells, 50 μM vs 100 μM): exhibited the dose linearity; Prodrug concentration in blood ([8]; after in situ perfusion of mouse small intestine): highest
4 | Nc1ccn([C@@H]2O[C@H](COC(=O)[C@@H](N)Cc3ccccc3)[C@@H](O)C2(F)F)c(=O)n1 [5′-L-Phenylalanyl-gemcitabine] | >120 | >120 | >120 | 2.0 ± 0.3 | 1.8 ± 0.2 | 31.9 ± 5.0 | 6.8 ± 2.0 | 0 | 18 | 82 | 10 | 84 | 6 | 4.3 ± 1.5 | – | – | – | – | – | –
5 | Nc1ccn([C@@H]2O[C@H](CO)[C@@H](O)C2(F)F)c(=O)n1 [Gemcitabine, reference compound] | – | – | – | – | – | – | – | – | 50 | – | – | 90 | – | – | – | – | – | – | – | Degradation in SGF [1]: no significant degradation; half-life ([1]; simulated gastric fluid (SGF), pH 1.2): > 120 min; Degradation in SIF [2]: no significant degradation; half-life ([2]; simulated intestinal fluid (SIF), pH 6.5): > 120 min; Degradation in pH 7.4 phosphate buffer ([3]; pH 7.4): no significant degradation; half-life ([3]; phosphate buffer, pH 7.4): > 120 min; half-life ([4]; human, Caco-2, pH 7.4): 105 ± 6.1 min; half-life (Microsomal stability; human, human liver microsomes, pH 7.4): 45.3 ± 3.3 min; Resistance against thymidine phosphorylase (words) (Thymidine phosphorylase): rapidly cleaved; Resistance against thymidine phosphorylase (words) (Thymidine phosphorylase; listed as gemcitabine): did not display the resistance; half-life (Thymidine phosphorylase; thymidine phosphorylase, pH 7.4): 6 ± 1.8 min; half-life ([5]; human, AsPC-1 cell homogenates, pH 7.4): 33.7 ± 14.5 min; Difference in uptake amount with and without 10 mM Gly-Pro (Caco-2 cells; Caco-2 cells): did not exhibit the difference; Papp at 2 h, 0.1 mM [9]: 1 ± 0.2 ×10⁻⁶ cm/s; Difference in membrane permeability with and without 10 mM Gly-Pro (Caco-2 monolayer; Caco-2 monolayers): did not exhibit the difference; Species detected in the basolateral receiver compartment (Caco-2 monolayer; following transport across Caco-2 monolayers): only cytosine; GI50 (AsPC-1 cells [7]; Homo sapiens, ASPC1, pH 6, read-out: GI50 AsPC-1): 10.2 ± 1.6 mM; Papp at 90 min, 100 μM [10]: 2 ×10⁻⁶ cm/s; Peff, mouse perfusion (mouse jejunum; mouse jejunum, 100 μM, pH 6.0): 2.0 ± 0.2 ×10^−5 cm/s

— PMC4243704 (European journal of pharmaceutics and biopharmaceutics : …, 2013)
